According to ChEMBL document CHEMBL1149635, “New chemical tools for investigating human mitotic kinesin Eg5” (Bioorg Med Chem, 2007):
Active and inactive are the calls of the source. No cut-off for these calls is given here.

Assays:
HeLa [1] = assay: Induction of monoastral spindles in HeLa cells at 50 uM after 7 hrs; type: functional, Homo sapiens
Outline: (§1)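 Fixed 1% paraformaldehyde-PBS 37 °C 3 min, then methanol −20 °C 5 min; anti-β-tubulin plus FITC secondary, propidium iodide counterstain. Monoastral spindles counted as percentage of mitotic cells; <25% deemed not significant.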

[2] = target: T1, Kinesin-like protein KIF11 (Homo sapiens) (UniProt P52732); assay: Inhibition of Eg5 ATPase activity expressed in Escherichia coli at 500 uM after 12 hrs; type: functional
T1 sequence (whole entry): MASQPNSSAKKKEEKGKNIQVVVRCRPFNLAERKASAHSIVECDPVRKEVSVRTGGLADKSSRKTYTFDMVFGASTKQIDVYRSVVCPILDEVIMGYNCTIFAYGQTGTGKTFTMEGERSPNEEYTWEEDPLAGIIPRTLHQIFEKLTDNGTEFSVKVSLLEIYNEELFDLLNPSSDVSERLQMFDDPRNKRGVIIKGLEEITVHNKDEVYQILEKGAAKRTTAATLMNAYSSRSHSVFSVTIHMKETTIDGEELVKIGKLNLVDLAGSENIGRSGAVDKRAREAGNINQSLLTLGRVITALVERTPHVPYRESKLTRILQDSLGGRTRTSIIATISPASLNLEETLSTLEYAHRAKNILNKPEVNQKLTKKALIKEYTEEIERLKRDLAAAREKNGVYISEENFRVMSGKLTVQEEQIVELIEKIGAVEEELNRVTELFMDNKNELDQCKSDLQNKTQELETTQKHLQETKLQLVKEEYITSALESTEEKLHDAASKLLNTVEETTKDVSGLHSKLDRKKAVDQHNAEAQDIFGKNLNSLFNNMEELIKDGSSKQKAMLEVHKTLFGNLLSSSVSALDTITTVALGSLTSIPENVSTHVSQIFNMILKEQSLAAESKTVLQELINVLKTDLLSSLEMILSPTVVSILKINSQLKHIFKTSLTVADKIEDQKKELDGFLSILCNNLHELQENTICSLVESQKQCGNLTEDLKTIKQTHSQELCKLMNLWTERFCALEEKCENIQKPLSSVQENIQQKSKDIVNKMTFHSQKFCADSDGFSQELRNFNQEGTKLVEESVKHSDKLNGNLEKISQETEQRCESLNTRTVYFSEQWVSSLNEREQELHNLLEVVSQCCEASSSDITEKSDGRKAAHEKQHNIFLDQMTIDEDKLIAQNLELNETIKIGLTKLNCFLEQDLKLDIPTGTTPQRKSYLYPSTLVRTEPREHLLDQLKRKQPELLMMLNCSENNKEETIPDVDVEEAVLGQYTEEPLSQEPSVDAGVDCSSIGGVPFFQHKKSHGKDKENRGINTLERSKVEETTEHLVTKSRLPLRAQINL
Outline: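 Basal (no microtubules) steady-state ATPase of Eg5 2–386 at 1.0 µM, pyruvate kinase/lactate dehydrogenase-coupled assay, room temperature, duplicate, 2.5% DMSO; top concentration 500 µM. Acetylated analogues alternatively preincubated (2 mM) 12 h at 37 °C in DMEM + 10% FBS before basal ATPase measurement.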

[3] = target: T1, Kinesin-like protein KIF11 (Homo sapiens); assay: Inhibition of microtubule-stimulated Eg5 ATPase activity expressed in Escherichia coli at 500 uM after 12 hrs; type: functional
[4] = target: T2, Kinesin-like protein KIF11 (Homo sapiens, UniProt P52732); assay: Inhibition of Eg5 ATPase activity expressed in Escherichia coli after 12 hrs
T2 sequence (P52732 whole entry): T1 sequence (whole entry)

HeLa [5] = assay: Induction of monoastral spindles in HeLa cells at 100 uM after 7 hrs; type: functional, Homo sapiens; outline: as §1
[6] = target: T2, Kinesin-like protein KIF11; assay: Inhibition of Eg5 ATPase activity expressed in Escherichia coli after 12 hrs; type: functional
[7] = target: T2, Kinesin-like protein KIF11; assay: Inhibition of microtubule-stimulated Eg5 ATPase activity expressed in Escherichia coli after 12 hrs; type: functional
HeLa [8] = assay: Cell cycle arrest in human HeLa cells assessed as 4N DNA content at 25 uM after 24 hrs; type: functional
Outline: (§2)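 HeLa cells exposed 24 h; two-dimensional flow cytometry with MPM-2 antibody (mitosis-specific phosphoepitopes, FITC-conjugated secondary) and propidium iodide for DNA content; 10,000 events per sample, aggregates gated out; 4N population and fraction MPM-2 positive scored.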

HeLa [9] = assay: Induction of monoastral spindles in HeLa cells after 7 hrs; type: functional, cell-based; conditions: Homo sapiens; outline: as §1
HeLa [10] = assay: Cell cycle arrest in human HeLa cells assessed as 4N DNA content at 100 uM after 24 hrs; type: functional; outline: as §2

SMILES | Activity [2] | Activity [3] | IC50 [4] | IC50 [6] | IC50 [7] | IC50 (HeLa [9]) | Activity (HeLa [1]) | Activity (HeLa [5]) | Activity (HeLa [8]) | Activity (HeLa [10]) | Activity (HeLa [1]; Homo sapiens)
CCOC(=O)C1=C(C)NC(=S)NC1c1ccc(OCCOCCOCCO)c(O)c1 (configuration not stated) | inactive | inactive | – | – | – | – | <25% | 10.3% | – | – | –
CC1=C(C(=O)O)C(c2cccc(O)c2)NC(=S)N1 (configuration not stated) | – | – | – | 32 µM | 72.2 µM | – | <25% | 15.5% | – | – | –
CCOC(=O)C1=C(C)NC(SCC)=NC1c1cccc(O)c1 (configuration not stated) | inactive | inactive | – | – | – | – | <25% | <25% | – | – | –
COC(=O)Nc1nc2cc(C(=O)c3cccs3)ccc2[nH]1 [NOCODAZOLE] | – | – | – | – | – | – | – | – | 82% | – | –
CCOC(=O)C1=C(C)N(CCOCCOCCO)C(=S)NC1c1cccc(O)c1 (configuration not stated) | inactive | inactive | – | – | – | – | <25% | 13.6% | – | – | –
CC1=C(C(=O)NCCOCCOCCN=[N+]=[N-])C(c2cccc(O)c2)NC(=S)N1 (configuration not stated) | – | – | – | 39 µM | 69.1 µM | – | <25% | 14.9% | – | – | –
CC1=C(C(=O)OCCOCCOC(=O)C2=C(C)NC(=S)NC2c2cccc(O)c2)C(c2cccc(O)c2)NC(=S)N1 (configuration not stated) | – | – | – | 10 µM | 24 µM | – | <25% | 11.4% | – | – | –
CCOC(=O)C1=C(C)N=C(SCc2ccccc2)NC1c1cccc(O)c1 (configuration not stated) | inactive | inactive | – | – | – | – | <25% | <25% | – | – | –
CC1=C(C(=O)NCCOCCOCCN)C(c2cccc(O)c2)NC(=S)N1 (configuration not stated) | – | – | – | 22 µM | 18.3 µM | – | <25% | 15.8% | – | – | –
CCOC(=O)C1=C(C)NC(=[Se])NC1c1cccc(O)c1 (configuration not stated) | – | – | – | 11.5 µM | 23 µM | – | – | 33.2% | – | – | –
CC1=C(C(=O)OCCOCCOCCOCCO)C(c2cccc(O)c2)NC(=S)N1 (configuration not stated) | – | – | – | 23 µM | 62.5 µM | – | <25% | 16.8% | – | – | –
CC1=C(C(=O)c2ccco2)C(c2cccc(O)c2)NC(=S)N1 (configuration not stated) | – | – | – | 1.5 µM | 3 µM | 9.2 µM | 96.8% | – | 72% | 77% | –

Second part, led by results:

Activity [2] | Activity [3] | IC50 [4] | IC50 [6] | IC50 [7] | IC50 (HeLa [9]) | SMILES | Activity (HeLa [1]) | Activity (HeLa [5]) | Activity (HeLa [8]) | Activity (HeLa [10]) | Activity (HeLa [1]; Homo sapiens)
inactive | inactive | – | – | – | – | CCOC(=O)C1=C(C)NC(=S)NC1c1cc(O)ccc1[N+](=O)[O-] (configuration not stated) | <25% | – | – | – | –
inactive | inactive | 3.8 µM | – | – | – | CCOC(=O)C1=C(C)NC(=S)N(C(C)=O)C1c1cccc(O)c1 (configuration not stated) | 36.9% | – | – | – | –
inactive | inactive | – | – | – | – | CCOC(=O)C1=C(C)NC(=S)NC1c1ccc(O)c(O)c1 (configuration not stated) | <25% | – | – | – | –
inactive | inactive | – | – | – | – | CCOC(=O)C1=C(C)NC(=S)NC1c1cc(OC(C)=O)ccc1OC(C)=O (configuration not stated) | 56.2% | – | – | – | –
– | – | 6.1 µM | 6.1 µM | 12.3 µM | 51.3 µM | CCOC(=O)C1=C(C)NC(=S)NC1c1cccc(O)c1 (configuration not stated) [MONASTROL] | 45.5% | 94.4% | – | 48% | –
inactive | inactive | 3.9 µM | – | – | 50 µM | CCOC(=O)C1=C(C)NC(=S)NC1c1cccc(OC(C)=O)c1 (configuration not stated) | 49.7% | 89.6% | – | – | –
– | – | – | 9.5 µM | 21 µM | – | CC1=C(C(=O)OCCOCCO)C(c2cccc(O)c2)NC(=S)N1 (configuration not stated) | <25% | 50.5% | – | – | –
– | – | – | 4.5 µM | 11.5 µM | – | CC(=O)SCCOCCOC(=O)C1=C(C)NC(=S)NC1c1cccc(O)c1 (configuration not stated) | <25% | 32.5% | – | – | –
inactive | inactive | – | – | – | – | CCOC(=O)C1=C(C)NC(=S)NC1c1cc(O)ccc1O (configuration not stated) | – | – | – | – | Active
– | – | – | 23 µM | 82.3 µM | – | CCNC(=O)C1=C(C)NC(=S)NC1c1cccc(O)c1 (configuration not stated) | <25% | 17.8% | – | – | –
– | – | – | 4 µM | 5.5 µM | – | CC1=C(C(=O)OCCOCCS)C(c2cccc(O)c2)NC(=S)N1 (configuration not stated) | <25% | 15.2% | – | – | –
inactive | inactive | 5 µM | – | – | 62.5 µM | CCOC(=O)C1=C(C)NC(=S)N(C(C)=O)C1c1cccc(OC(C)=O)c1 (configuration not stated) | 39.3% | 83.5% | – | – | –
